Assay outcomes: PubChem, Johns Hopkins Ion Channel Center
KCNQ1 act – potentiators or activators of KCNQ1 channel, primary screen, cell-based, thallium flux, high-throughput; B-score at 10 µM; CHO-K1 KCNQ1, thallium flux FluxOR fluorescence; hits give high values; hit rate 0.35% among 310,000;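 active = fluorescence ratio B-score, a plate-corrected score, at least three library SD, with initial intensity B-score within 5 SD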
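Test system: CHO-K1 cells stably expressing KCNQ1 / Medium: assay buffer / Also added: depolarizing K+/Tl+ stimulus, K2SO4 and Tl2SO4 each 12.5 mM in 5x stock / Incubation: 90 min dye loading and 20 min compound exposure, both at room temperature / Signal: thallium influx via FluxOR fluorescence, kinetic imaging / Evaluation: B score of baseline-normalized fluorescence ratio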
hERG protect – hERG rescue from dofetilide block, primary screen, cell-based, CHO-hERG, FluxOR thallium flux, dofetilide IC70 | dofetilide IC70 present | activation (rescue from dofetilide block), less the hit threshold, % at 10 µM | hit rate 0.51% among 310,000 | AID 1511, 2009;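 active = activation above the mean of controls blocked by dofetilide plus 5 SD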;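 also: thallium influx through hERG after potassium depolarization seen as dye fluorescence rise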
Kir21 inh – inhibitors of mouse Kir2.1 inward-rectifier potassium channel | hit rate 0.85% among 310,000 | Inward rectifier potassium channel 2 (Mus musculus), P35561 | HEK293-Kir2.1, FluxOR thallium flux fluorescence; hits give low values | B-score at 10 µM | AID 1672, 2009;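 active = fluorescence ratio B-score at or below minus 3 SD of library scores, with starting-brightness B-score within 2 SD, cut at about -4.2 in these data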;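 also: channel flux triggered by added potassium and thallium sulfate stimulus; B-score of peak minus minimum fluorescence over baseline after thallium stimulus; more negative B-score means stronger Kir2.1 block with less thallium influx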
KCNK3 block – human KCNK3 channel inhibitors, primary screen, CHO cells, FluxOR thallium flux, B-score | Potassium channel subfamily K member 3 (Homo sapiens), O14649 | FluxOR fluorescence; hits give low values | B-score at 10 µM | hit rate 0.84% among 340,000;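 active = B-score under library mean minus 4 SD, starting fluorescence ratio at most library mean plus 5 SD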;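 also: more negative B-score means stronger inhibition of thallium flux through KCNK3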
Target sequence (O14649 whole entry, looked up): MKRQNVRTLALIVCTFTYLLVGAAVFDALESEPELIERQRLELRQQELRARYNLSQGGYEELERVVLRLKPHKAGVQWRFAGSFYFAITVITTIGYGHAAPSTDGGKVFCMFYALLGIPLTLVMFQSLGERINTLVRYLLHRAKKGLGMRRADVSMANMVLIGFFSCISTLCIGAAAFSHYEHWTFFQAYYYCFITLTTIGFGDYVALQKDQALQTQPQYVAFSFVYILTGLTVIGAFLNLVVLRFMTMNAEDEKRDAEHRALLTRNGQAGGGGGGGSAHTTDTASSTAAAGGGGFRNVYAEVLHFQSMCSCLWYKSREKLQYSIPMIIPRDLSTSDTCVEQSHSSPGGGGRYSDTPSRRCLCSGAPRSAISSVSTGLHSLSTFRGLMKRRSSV
KCNQ1 inh – inhibitors of human KCNQ1 channel, primary screen, cell-based, thallium flux, high-throughput. Potassium voltage-gated channel subfamily KQT member 1 (Homo sapiens), P51787. CHO-K1 KCNQ1, FluxOR thallium flux fluorescence; hits give high values. B-score at 10 µM. hit rate 1.3% among 310,000. AID 2642, 2010;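 active = compounds whose thallium flux B-score, printed positive for inhibition, exceeds three library SD while starting fluorescence stays within three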;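 also: channel opened by potassium depolarization with thallium stimulus after 20 min compound exposure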
KCNK9 block – KCNK9 potassium channel inhibitors, primary screen, HEK293 cells, thallium flux; Potassium channel subfamily K member 9 (Homo sapiens), Q9NPC2; FluxOR thallium flux fluorescence; hits give low values; B-score at 10 µM; hit rate 1.2% among 310,000; AID 488922, 2010;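 active = ratio B-score over 3 SD below the library mean, with starting fluorescence within 5 SD of its mean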;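 also: negative B-score means less thallium flux so channel inhibition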
KCNK9 block conf – KCNK9 potassium channel inhibitors, confirmation, HEK293 cells, thallium flux, duplicate; hit rate 43% among 4,900; shares compounds with KCNK9 block; FluxOR thallium flux fluorescence; inhibition, % at 10 µM;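 active = thallium signal inhibited by more than 5 SD of the compound-free buffer control wells, on both duplicate plates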;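 also: 0% = assay buffer control wells without compound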
Kir21 sel – mouse Kir2.1 channel inhibition, confirmation, selectivity assay for KCNK9 modulator project, cell-based, HEK293, thallium flux. inhibition, % at 10 µM. hit rate 4% among 4,900. Kir2.1 cells, FluxOR thallium flux fluorescence. shares compounds with KCNK9 block. AID 492993, 2010;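 active = thallium signal drop more than 5 SD beyond the mean of the no-compound control wells, seen in both duplicate plates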;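 also: signal is fluorescence rise after thallium addition divided by baseline fluorescence; plate controls were assay buffer only for no effect and full block by chlorpromazine control for full effect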
KCNK9 uninduced – thallium flux in non-induced HEK293 cells, confirmation, counter-screen for KCNK9 inhibitor project, cell-based, second counter screen, non-induced KCNK9-HEK293 | shares compounds with KCNK9 block | inhibition, % at 10 µM | AID 492997, 2010 | FluxOR thallium flux | hit rate 40% among 4,900;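 active = thallium signal drop beyond 5 SD of the untreated control mean, on both duplicate plates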;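 also: plate controls were buffer only IC0 wells for no effect and SID17386958 at its maximal inhibitory level for full effect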
Numbers without * were called inactive; i = inactive; nt = no result shown. This is a sample that favours compounds with a hit; in the whole collection about 3.7% have one here.

SMILES | KCNQ1 act | hERG protect | Kir21 inh | KCNK3 block | KCNQ1 inh | KCNK9 block | KCNK9 block conf | Kir21 sel | KCNK9 uninduced
O=S(=O)(Nc1cc(Cl)ccc1N1CCCCC1)c1cccs1 | i | -11 | -2.5 | i | i | -15* | 65%* | i | i
CC(=O)N1CCOc2ccc(S(=O)(=O)NCC3CCC(C(=O)Nc4ccc(C)cn4)CC3)cc21 (stereo not given) | i | -6 | -0.18 | i | i | i | nt | nt | nt
CN(C)S(=O)(=O)n1cnc([C@@H]2[C@H]3C(=O)OC[C@@H]3C[C@@]23N=CN(Cc2ccccc2)C3=O)c1 | nt | nt | nt | i | nt | nt | nt | nt | nt
O=C(CSc1ccc(Cl)cc1)NC1CCCc2ccccc21 (stereo not given) | i | -5 | 0.57 | i | i | i | nt | nt | nt
C=CCn1c(SCC(=O)N2c3ccccc3Sc3ccccc32)nnc1-c1ccco1 | i | -16 | -0.31 | i | i | i | nt | nt | nt
C#Cc1ccc([C@H]2C=C(C(=O)N3CCN(Cc4ccccc4)CC3)O[C@@H](OCc3ccc(CO)cc3)C2)cc1 | i | -9 | -0.74 | i | i | i | i | i | i
Cc1ccccc1CN(C)CC(=O)Nc1ccccc1-c1ccccc1 | i | -8 | -5.6* | i | i | -10* | 71%* | 55%* | 42%*
CCOc1ccccc1OCCOCCOc1c(Cl)cccc1Cl | i | -8 | -3 | i | i | -9* | i | i | 38%*
CCOc1cc(/C=C2\C(=N)N3N=CSC3=NC2=O)ccc1OS(=O)(=O)c1ccccc1 | i | -32 | -5* | i | i | i | i | i | i
O=C(Nc1nc2ccsc2c(=O)s1)c1ccc(F)cc1 | i | -9 | -0.96 | i | i | i | nt | nt | nt
N#Cc1ccccc1OCC(=O)OCC(=O)N1CCN(C(=O)c2ccco2)CC1 | i | -17 | 1.1 | i | i | i | nt | nt | nt
Cc1ccc(S(=O)(=O)NC(=O)c2ccc(-c3ccc(C)c4ccccc34)o2)cc1 | i | -19 | 0.46 | i | i | i | i | i | i
N#C/C(=C/c1ccc(CNC(=O)C(=O)Nc2cc(Cl)cc(Cl)c2)o1)C(=O)NCc1cccnc1 | i | -8 | 0.16 | i | i | -10* | i | i | i
CCOc1ccccc1CNC(=O)c1cc2oc3ccccc3c2n1CC | i | -11 | -0.54 | i | i | -9.1* | 50%* | i | 30%*
N#C/C(=C\c1cn[nH]c1-c1ccc(Cl)cc1)C(=O)NC1CC1 | i | -12 | -0.12 | i | i | i | nt | nt | nt
CN(C)S(=O)(=O)c1ccc(C(=O)Nc2nnc(-c3ccc4c(c3)CCCC4)o2)cc1 | i | -18 | -0.29 | i | i | i | i | i | i
O=C(COc1cc(F)ccc1[N+](=O)[O-])NCC1CCCO1 (stereo not given) | nt | nt | nt | i | nt | nt | nt | nt | nt
O=C(CCNS(=O)(=O)c1ccc(F)c(F)c1)NCCN1CCOCC1 | nt | nt | nt | i | nt | nt | nt | nt | nt
COc1ccc(C(=O)C2CCCN(C(=O)c3cccs3)C2)cc1F (stereo not given) | i | -13 | -1.3 | i | i | i | i | i | i
O=C(NCc1cccnc1)c1ccc(COc2ccccc2Br)o1 | i | -9 | -0.83 | i | i | i | nt | nt | nt
Cc1ccc(CNC(=O)/C=C/c2ccc(Br)o2)cc1 | i | -13 | 2.1 | i | i | i | nt | nt | nt
Cc1ccc(N(C)C(=O)N2CCN(S(=O)(=O)c3ccc4ccccc4c3)CC2)cc1 | i | -11 | 0 | i | i | i | nt | nt | nt
O=C(CCc1c[nH]c2ccccc12)NC1CC1 | i | 0 | -0.3 | i | i | i | nt | nt | nt
CCCc1ccc(Oc2cn[nH]c2-c2ccc(O)c(C)c2O)cc1 | i | -16 | -0.03 | i | i | -9.9* | 56%* | i | 44%*
O=C(O)C1=C[C@H](c2ccc3c(c2)OCO3)C[C@H](OCCCCO)O1 | i | -7 | -0.48 | i | i | i | nt | nt | nt
SMILES | KCNQ1 act | hERG protect | Kir21 inh | KCNK3 block | KCNQ1 inh | KCNK9 block | KCNK9 block conf | Kir21 sel | KCNK9 uninduced
CCC(=O)N1c2ccc(S(=O)(=O)N3CCN(c4cc(C)ccc4C)CC3)cc2CC1C (stereo not given) | i | -9 | 1.7 | i | i | i | i | i | i
CCN1CCN(c2nc(Nc3ccc(NC(C)=O)cc3)nc(Nc3ccc(NC(C)=O)cc3)n2)CC1 | i | -8 | 1.9 | i | i | i | nt | nt | nt
NNC(=O)c1ccc(OCC2CC(c3ccc(Cl)cc3)=NO2)cc1 (stereo not given) | i | -4 | 0.17 | i | i | i | nt | nt | nt
Cc1ccc(-c2nn(-c3cc(Cl)ccc3[N+](=O)[O-])c(=O)c3ccccc23)cc1C | i | -9 | -0.67 | i | i | i | i | i | i
COc1cccc(/C=N/NC(=O)c2nc(-c3ccccc3)cc(-c3ccccc3)n2)c1O | i | -28 | 1.6 | i | i | -8.6* | i | i | i
Cc1ccc(C(=O)NCCSc2ccc(Cl)cc2)cc1S(=O)(=O)Nc1ccccc1 | i | -7 | 0.39 | i | i | i | i | i | i
Cc1ccc(NC(=S)N(Cc2cccs2)Cc2cc3cccc(C)c3[nH]c2=O)cc1 | i | -21 | -0.85 | i | i | i | nt | nt | nt
CCOC(=O)N/N=C/c1c(C)c(C(=O)c2ccc(F)cc2)n2ccccc12 | i | -12 | -0.04 | i | i | -11* | i | i | i
Cc1cc(C)cc(CC2CC(=O)N(c3ccc4c(c3)OCCO4)C2=O)c1 (stereo not given) | i | -3 | -1.1 | i | i | i | i | i | i
COc1ccc(CN(C)Cc2cc(=O)oc3cc(C)c(C(C)C)cc23)cc1OC | i | -13 | -3.3 | i | i | i | nt | nt | nt
CCn1c2ccccc2c2cc(NC(=O)c3cccc(OC)c3OC)ccc21 | i | -9 | 0.3 | i | i | i | nt | nt | nt
Cc1cc(Cl)cc2c(N=Nc3ccccc3C(=O)O)c(O)[nH]c12 | i | -9 | 0 | i | i | i | i | i | i
